Converted amounts (≈) assume the structure as drawn.
Experiments:
[1] = tested on: Candida albicans; assay: Antifungal activity against Candida albicans isolate 2 expressing wild type 1,3-beta-glucan synthase grown on AM3 media after 48 hrs by EUCAST microdilution method; format: functional; conditions: isolate 2, 24 h, in the assay text read “24 hrs” for “48 hrs”
Method in brief: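 EUCAST (AFST-EUCAST) broth microdilution with caspofungin at 0.015 to 8 μg/ml final, in AM3 with glucose added to 2% final. Final inoculum was 10⁵ yeast cells/ml, with microplates prepared in batches and stored at −20°C. Plates were incubated at 35°C in humid ambient air and read spectrophotometrically after shaking at 24 h and 48 h. MIC was ≥50% growth reduction versus drug-free well; 90% end point also read at both times.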

[2] = tested on: Candida tropicalis; assay: Antifungal activity against Candida tropicalis ATCC 750 expressing wild type 1,3-beta-glucan synthase grown on RPMI media after 48 hrs by EUCAST microdilution method; format: functional; conditions: ATCC 750, 24 h, in the assay text read “24 hrs” for “48 hrs”
Method in brief: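 EUCAST (AFST-EUCAST) broth microdilution with caspofungin at 0.015 to 8 μg/ml final, in RPMI 1640 buffered to pH 7.0 with 0.165 M MOPS and glucose added to 2% final. Final inoculum was 10⁵ yeast cells/ml. Plates were incubated at 35°C in humid ambient air and read spectrophotometrically after shaking at 24 h and 48 h. MIC was ≥50% growth reduction versus drug-free well; 90% end point also read at both times.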

[3] = tested on: Candida albicans; assay: Antifungal activity against Candida albicans isolate 1 expressing wild type 1,3-beta-glucan synthase grown on RPMI media after 24 hrs by EUCAST microdilution method; conditions: isolate 1, 24 h
[4] = tested on: Candida albicans; assay: Antifungal activity against Candida albicans isolate 16 expressing wild type 1,3-beta-glucan synthase grown on RPMI media after 24 hrs by EUCAST microdilution method; conditions: isolate 16, 24 h
[5] = tested on: Candida albicans; assay: Antifungal activity against Candida albicans isolate 10 expressing wild type 1,3-beta-glucan synthase grown on RPMI media after 24 hrs by EUCAST microdilution method; conditions: isolate 10, 24 h
[6] = tested on: Pichia kudriavzevii; assay: Antifungal activity against Candida krusei isolate 1 harboring 1,3-beta-glucan synthase HS1 point mutant grown on RPMI media after 24 hrs by EUCAST microdilution method; conditions: isolate 1, 24 h
[7] = tested on: Candida albicans; assay: Antifungal activity against Candida albicans isolate 19 harboring 1,3-beta-glucan synthase HS1 point mutant grown on AM3 media after 24 hrs by EUCAST microdilution method; conditions: isolate 19, 24 h
[8] = tested on: Candida albicans; assay: Antifungal activity against Candida albicans isolate 24 harboring 1,3-beta-glucan synthase HS1 point mutant grown on RPMI media after 24 hrs by EUCAST microdilution method; conditions: isolate 24, 24 h

CC[C@H](C)C[C@H](C)CCCCCCCCC(=O)N[C@H]1C[C@@H](O)[C@@H](NCCN)NC(=O)[C@@H]2[C@@H](O)CCN2C(=O)[C@H]([C@H](O)CCN)NC(=O)[C@H]([C@H](O)[C@@H](O)c2ccc(O)cc2)NC(=O)[C@@H]2C[C@@H](O)CN2C(=O)[C@H]([C@@H](C)O)NC1=O [CASPOFUNGIN]
MIC [1]: 0.03 µg/mL (≈ 0.0274 µM)
MIC [2]: 0.5 µg/mL (≈ 0.457 µM)
MIC [3]: 0.25 µg/mL (≈ 0.229 µM)
MIC [4]: 0.5 µg/mL (≈ 0.457 µM)
MIC [5]: 0.5 µg/mL (≈ 0.457 µM)
MIC [6]: 8 µg/mL (≈ 7.32 µM)
MIC [7]: 0.5 µg/mL (≈ 0.457 µM)
MIC [8]: 4 µg/mL (≈ 3.66 µM)

Source: ChEMBL document CHEMBL1671620, “Mutations in the fks1 gene in Candida albicans, C. tropicalis, and C. krusei correlate with elevated caspofungin MICs uncovered in AM3 medium using the method of the European Committee on Antibiotic Susceptibility Testing” (2008)
